Compounds with a hit are over-represented: about 2.3% of the library has one in this group of screens.
PLC-gamma1 inh = PLC-gamma1 enzyme inhibitors, primary screen, biochemical, fluorescence, purified enzyme; 1-phosphatidylinositol 4,5-bisphosphate phosphodiesterase gamma-1 (Homo sapiens), P19174; fluorogenic substrate; inhibition, % at 12.2 µM; actives 0.84% (n = 370,000); AID 720700, 2013; in the data active = inhibition above about 9.5%
PLC-beta3 inh = human PLC-beta3 inhibitors, primary screen, biochemical, fluorescence. 1-phosphatidylinositol 4,5-bisphosphate phosphodiesterase beta-3 (Homo sapiens), Q01970. Purified PLC-beta3, fluorogenic substrate. inhibition, % at 12.2 µM. actives 0.18% (n = 370,000). AID 720704, 2013; in the data active = inhibition above about 11%;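 also: 0% = median of compound wells on plate and 100% = full blocker control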
TbMetRS inhib = T. brucei MetRS inhibitors, primary screen, biochemical, luminescence; AID 624268, 2012; inhibition, % at 11.9 µM; actives 0.4% (n = 360,000); methionyl-tRNA synthetase (Trypanosoma brucei brucei); purified T. brucei MetRS, ATP depletion, Kinase-Glo luminescence;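 active = inhibition above a per-plate cutoff of the control wells' mean inhibition plus 3 SD, cut at about 5.5% in these data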;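 also: 0% = DMSO wells median and 100% = median of wells with control inhibitor compound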
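Test system – parasite MetRS enzyme · Reagent – substrates ATP, L-methionine and bulk Escherichia coli tRNA · Doses – 11.9 µM compound single dose, 0.9% DMSO · Times – 15 min enzyme-compound preincubation, 2 h reaction, 10 min detection, 25 °C · Signal – Kinase-Glo luminescence, ATP depletion format · Controls – DMSO-only wells as low control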
ADAM10 inh = human ADAM10 inhibitors, primary screen, biochemical, QFRET, HTS; Disintegrin and metalloproteinase domain-containing protein 10 (Homo sapiens), O14672; inhibition, % at 7 µM; actives 0.62% (n = 370,000); recombinant ADAM10, EDANS/DABCYL FRET peptide cleavage, 3 h;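 active = inhibition above a per-campaign cutoff equal to the mean of compounds falling between control-based bounds plus 3 SD, cut at about 20% in these data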;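 also: 0% = DMSO wells while the 100% control is not disclosed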
ADAM17 inh = ADAM17 inhibitors, primary screen, biochemical, QFRET; recombinant ADAM17, EDANS/DABCYL FRET peptide cleavage; inhibition, % at 6.95 µM; actives 0.83% (n = 370,000);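 active = inhibition above the mean of compounds lying between control limits plus 3 SD, set per campaign, cut at about 8.5% in these data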;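 also: 0% = DMSO-only wells as the low control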
Target sequence (P78536 215-824 limits assumed): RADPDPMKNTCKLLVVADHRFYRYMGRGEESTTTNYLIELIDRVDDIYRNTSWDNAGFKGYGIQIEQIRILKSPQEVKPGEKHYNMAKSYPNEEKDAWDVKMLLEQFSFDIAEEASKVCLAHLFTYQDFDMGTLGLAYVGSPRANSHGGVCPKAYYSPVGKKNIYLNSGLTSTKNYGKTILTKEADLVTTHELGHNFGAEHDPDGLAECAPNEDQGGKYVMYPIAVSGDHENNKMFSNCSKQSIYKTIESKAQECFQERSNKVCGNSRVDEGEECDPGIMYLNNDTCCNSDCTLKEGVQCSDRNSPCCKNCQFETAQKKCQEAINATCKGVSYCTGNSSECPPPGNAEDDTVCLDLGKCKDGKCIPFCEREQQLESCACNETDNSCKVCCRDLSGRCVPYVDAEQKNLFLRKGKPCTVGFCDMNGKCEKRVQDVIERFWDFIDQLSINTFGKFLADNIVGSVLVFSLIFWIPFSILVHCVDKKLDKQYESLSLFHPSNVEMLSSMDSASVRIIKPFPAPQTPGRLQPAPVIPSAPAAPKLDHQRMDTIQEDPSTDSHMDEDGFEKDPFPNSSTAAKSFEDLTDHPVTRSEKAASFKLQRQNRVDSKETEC
TbMetRS confirm = T. brucei MetRS inhibitors, confirmation, biochemical, luminescence; shares compounds with TbMetRS inhib; T. brucei MetRS enzyme, luminescence (ATP depletion); inhibition, % at 11.9 µM; actives 93% (n = 1,400); AID 624412, 2012; in the data active = inhibition above about 7%
Jurkat tox = Jurkat T cell cytotoxicity, cytotoxicity control for T. brucei MetRS inhibitor project, luminescence, high throughput | shares compounds with TbMetRS inhib | actives 12% (n = 1,400) | inhibition, % at 8.3 µM | AID 624413, 2012 | Jurkat cells viability, ATP luminescence; in the data active = inhibition above about 15%;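 also: 0% = vehicle and 100% = reference inhibitor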
TbMetRS FP orth = T. brucei MetRS inhibitors, orthogonal assay for T. brucei MetRS inhibitor project, biochemical, fluorescence polarization | inhibition, % at 11.9 µM | shares compounds with TbMetRS inhib | purified T. brucei MetRS | AID 651607, 2012 | actives 44% (n = 1,400); in the data active = inhibition above about 17%;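 also: 0% = vehicle wells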
Active calls of the source: *; . = no result given.

SMILES	PLC-gamma1 inh	PLC-beta3 inh	TbMetRS inhib	ADAM10 inh	ADAM17 inh	TbMetRS confirm	Jurkat tox	TbMetRS FP orth
N#CCCN(CCCN1CCOCC1)CN1C(=O)c2ccccc2C1=O	3.1	2.5	-0.1	-1.5	0.1	.	.	.
Cc1[nH]c2ccccc2c1/C=N/Nc1nc(Nc2ccc(F)cc2)nc(N2CCOCC2)n1	-0.7	4.0	-0.9	14.6	-1.5	.	.	.
COc1ccc2nc(NN=Cc3cccc(C)n3)cc(C)c2c1	-9.5	-11.6	.	-33.8	-12.4	.	.	.
COC(=O)c1cc(-c2ccc(Br)cc2)n[nH]1	-0.6	2.8	10.3*	4.1	-1.9	28.0*	-5.0	11.9
CCOC(=O)c1c(S(=O)(=O)N2CCN(c3ccc(C(C)=O)cc3)CC2)c(C)n(C)c1C	-6.7	-17.5	0.2	-13.1	-7.5	.	.	.
O=C(Cc1ccc(Br)cc1)N/N=C/c1ccc(-c2cccc(C(=O)O)c2)o1	-21.2	-37.9	6.9*	-54.5	-21.7	16.1*	-0.4	4.9
O=C(CSc1nc2ccc(Cl)cc2[nH]1)NCc1ccco1	-2.4	1.1	8.3*	-2.7	-0.5	13.0*	8.3	2.0
CCCCn1c(NC(=O)c2ccccc2)c(C#N)c2nc3ccccc3nc21	0.2	-52.2	10.6*	-91.4	-33.1	15.3*	4.4	7.0
O=C(/C(=C/c1ccc(Cl)cc1)c1nc2ccccc2[nH]1)c1ccccc1	-13.6	-19.0	6.6*	4.6	7.0	2.6	97.5*	4.5
COc1ccc(-c2cc(C(=O)NN)[nH]n2)cc1	2.3	3.8	-1.7	-5.2	-3.5	.	.	.
O=C(Nc1nc2c(Cl)cccc2s1)c1ccc([N+](=O)[O-])o1	-0.7	-4.0	-0.5	-8.1	1.1	.	.	.
C/C(CC(=O)Nc1cccc(Br)c1)=N\NC(=O)c1ccc(O)cc1O	-2.4	-17.5	27.0*	5.4	3.2	98.4*	1.3	80.2*
COCCN(C(=O)CSc1cc(C)c2ccccc2n1)c1c(N)n(CC(C)C)c(=O)[nH]c1=O	-2.5	-6.0	-0.1	-6.3	-3.2	.	.	.
Cc1nc2ccccc2c2oc(C(=O)N3CCc4ccccc4C3)cc12	-3.5	-10.7	8.7*	-13.3	-1.9	8.9*	5.6	11.4
O=C(NCCN1CCOCC1)c1cccc(S(=O)(=O)NCc2ccccc2)c1	-3.7	1.4	0.2	-11.1	-0.4	.	.	.
CC(=O)Nc1cccc(CCc2nc3ccccc3[nH]2)c1	0.0	-6.4	0.1	1.7	-2.6	.	.	.
O=C(Nc1ccc(Cl)cc1)Nc1ccc(S(=O)(=O)Nc2ncccn2)cc1	0.9	1.1	6.2*	-2.6	-3.1	8.4*	-0.8	2.0
COc1ccc2nc(SCC(=O)NCCc3ccccc3)[nH]c2c1	-4.2	-6.0	-0.1	-1.2	-1.3	.	.	.
COc1ccc2[nH]c(=O)c(CNC3CCCCC3)cc2c1	-62.3	-78.2	0.1	-437.7	-143.5	.	.	.
O=C(NCCc1ccc(Cl)cc1)C1CCN(S(=O)(=O)c2cccs2)CC1	-0.6	2.8	-0.1	1.9	-2.8	.	.	.
COc1ccc(S(=O)(=O)NCC(=O)NCCc2ccc(OC)c(OC)c2)cc1	0.9	-5.0	-0.6	9.3	0.0	.	.	.
